Screens from PubChem BioAssay.
This is a sample that favours compounds with a hit; in the whole collection about 3.9% have one here.
SR-BI uptake up: SR-BI HDL lipid transfer activation. CHO ldlA[mSR-BI] cells, DiI-HDL uptake fluorescence, 3 h; 100 = double the neutral-control signal. activation, % at 12.5 µM. 320,000 tested, 0.096% active. AID 504775;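 active = mean replicate activation of at least 60% and every replicate at or above 60%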
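Material – SR-BI-overexpressing, LDLR-lacking CHO cells · Medium – BSA-supplemented, HEPES-buffered Ham's F12, pH 7.4 · Doses – single concentration · Times – compound with DiI-HDL co-incubation, 3 h at 37 °C · Measured by – bottom-read fluorescence, 550/595 nm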
HIF act: HIF pathway transcriptional activation | U2OS HRE-luciferase reporter, luminescence; normalized: DMSO 0%, desferrioxamine 100% | activation, % at 7.5 µM (by protocol) | 300,000 tested, 0.32% active;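 active = mean activation of at least 10% of the iron chelator positive control signal, with at least half of replicates also reaching 10%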
AHR act: activates the human aryl hydrocarbon receptor; P35869; AHR-responsive luciferase reporter cells, luminescence; activation, % at 5 µM; 320,000 tested, 2.5% active; AID 2796; in the data active = activation above about 47%
SR-BI HDL uptake: mouse SR-BI HDL lipid transfer inhibition. inhibition, % at 12.5 µM. ldlA[mSR-BI] CHO cells, DiI-HDL uptake fluorescence, 3 h. 320,000 tested, 0.96% active. Q61009;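 active = mean replicate inhibition of at least 70% and a set share of replicates each scoring 70 or more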
Target sequence (Q61009 whole entry, looked up): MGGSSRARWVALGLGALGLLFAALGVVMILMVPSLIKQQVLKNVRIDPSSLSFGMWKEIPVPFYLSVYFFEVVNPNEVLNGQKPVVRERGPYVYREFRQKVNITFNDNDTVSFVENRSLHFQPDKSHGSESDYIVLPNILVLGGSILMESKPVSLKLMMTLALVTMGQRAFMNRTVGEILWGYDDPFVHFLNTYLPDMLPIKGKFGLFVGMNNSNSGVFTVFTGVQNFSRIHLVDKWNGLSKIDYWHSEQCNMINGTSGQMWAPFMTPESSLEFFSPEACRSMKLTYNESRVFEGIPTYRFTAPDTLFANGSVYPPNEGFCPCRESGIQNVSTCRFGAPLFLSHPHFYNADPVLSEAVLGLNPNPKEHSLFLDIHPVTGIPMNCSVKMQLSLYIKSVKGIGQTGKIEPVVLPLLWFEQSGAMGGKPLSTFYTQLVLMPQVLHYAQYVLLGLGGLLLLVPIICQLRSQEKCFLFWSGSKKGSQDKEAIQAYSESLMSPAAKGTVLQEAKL
ABCB6 inh MLPCN: inhibitors of human ABC transporter ABCB6; Q9NP58; K562-ABCB6 porphyrin accumulation, flow cytometry, 1 h; stronger effect = lower value; fluorescence ratio to DMSO, % at 10 µM; 360,000 tested, 0.19% active; AID 602162;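 active = fluorescence ratio to DMSO below 75%, the collection mean minus 3 SD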;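 note: signal is porphyrin accumulated inside mitochondria; lower ratio means ABCB6 inhibition with less porphyrin fluorescence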
GAA850 FXN act: increases GAA850 frataxin promoter reporter activity | HEK293 lucGAA850 FXN promoter luciferase reporter, 24 h; percent of 10 µM SAHA response | AID 540364 | 360,000 tested, 0.56% active | activation, % at 6 µM;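 active = activation above the average of all compounds screened plus 3 SD, cutoff fixed separately per campaign, cut at about 7.5% in these data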
GAA30 FXN cntr: activates GAA30 frataxin promoter, counter-screen for GAA850 activators; 1,900 tested, 66% active; HEK293 lucGAA30 FXN promoter luciferase, 24 h; DMSO = 0%, 5 µM ipriflavone = 100%; shares compounds with GAA850 FXN act; activation, % at 6 µM;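 active = mean activation above the mean of solvent-only control wells plus 3 SD, cut at about 22% in these data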;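 note: counterscreen of GAA850 promoter hits where activity marks nonselective or luminescence artifacts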
FXN GAA850 conf: confirmation of GAA850 frataxin (FXN) promoter activators | shares compounds with GAA850 FXN act | HEK293 lucGAA850 FXN promoter luciferase reporter, 24 h; 100% = activation by SAHA | activation, % at 6 µM | 1,900 tested, 86% active | AID 588351;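 active = mean activation above a set limit taken from the primary screen, cut at about 8% in these data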
A number is an active result; . = inactive; / = no result shown.

SMILES | SR-BI uptake up | HIF act | AHR act | SR-BI HDL uptake | ABCB6 inh MLPCN | GAA850 FXN act | GAA30 FXN cntr | FXN GAA850 conf
CCn1nnnc1SCC(=O)Nc1ccc2c(c1)OCO2 | . | . | . | . | . | . | / | /
CC(Oc1ccc2c(-c3ccccc3)cc(=O)oc2c1)C(=O)NCCCn1ccnc1 (centres undefined) | . | . | . | . | . | 8.7 | . | .
CCNC(=S)N/N=C/c1c(Cl)cccc1Cl | . | . | . | . | . | . | / | /
NC(Cc1ccc(Cl)cc1)c1csc(NC(=O)Nc2ccccc2)n1 (centres undefined) | / | / | / | / | . | 7.6 | . | 11.2
COc1cccc(CN(C)C(=O)c2ccc3c(=O)n4c(nc3c2)CCC4)c1OC | . | . | . | . | . | . | / | /
COc1ccc(C(=O)N/N=C/C(=O)c2ccccc2)cc1 | . | . | / | . | . | . | / | /
CC(=O)N1CN(S(=O)(=O)c2ccc(C)cc2)CC1C (centres undefined) | . | . | . | . | . | 12 | . | .
Cc1cc(C(=O)O)c2ccccc2n1 | . | . | . | . | . | . | / | /
O=C1c2cccc3c(N4CCCCC4)ccc(c23)C(=O)N1CCO | . | . | . | . | . | 8.3 | 88.5 | 33.2
CC(NC(=O)COC(=O)[C@@H]1CCCN1S(=O)(=O)c1ccccc1F)C12CC3CC(CC(C3)C1)C2 (some centres undefined) | / | . | . | / | . | 8.8 | 27.8 | 14.7
CCc1nnc(SCC(=O)Nc2ccc3c(c2)OCO3)o1 | . | . | . | . | . | . | / | /
O=C(Nc1cccc(-c2nc3ccccc3s2)c1)c1cc(-n2cnnc2)ccc1Cl | . | / | . | . | . | . | / | /
COc1ccc(CN(Cc2cc3cc4c(cc3[nH]c2=O)OCO4)C(=O)NC2CCCCC2)cc1 | . | . | . | . | . | . | / | /
CCN(CC)S(=O)(=O)c1ccc(Nc2nc3ccccc3n3nnnc23)cc1 | . | . | . | . | . | 7.8 | 90 | 36
CCOc1ccc(NS(=O)(=O)c2ccc(C(=O)N(C)CCc3ccc(OC)c(OC)c3)cc2)cc1 | . | . | . | . | . | 9.7 | 26.9 | 14.8
CCC(C)c1ccc(NC(=O)NCc2cccnc2)cc1 (centres undefined) | . | . | . | . | . | . | / | /
Cc1c(C(=O)Nc2ccncc2)sc2nc(-c3ccc(F)cc3)cn12 | . | . | . | 77 | . | 15 | 46 | 25
O=C1N[C@@H](Cc2cn(S(=O)(=O)c3c(F)c(F)c(F)c(F)c3F)c3ccccc23)C(=O)N[C@H]1Cc1ccccc1 | / | . | . | / | / | / | / | /
CCNc1cc2n(c(=O)n1)CCc1cc(OC)c(OC)cc1-2 | . | . | . | . | . | 9.9 | . | .
CCCCc1ccc(-c2ccc(Br)cc2)nc1 | . | . | . | . | . | 8.4 | 107 | 34
COc1ccc(Cn2nnc3c(=O)[nH]c(C(=O)NCCc4ccc(F)cc4)nc32)cc1OC | . | / | . | . | . | 20 | . | 9.0
CC(=O)N1CCN(C(=O)c2ccc(OC3CCN(Cc4ccccn4)CC3)cc2)CC1 | . | . | . | . | . | . | / | /
COC(=O)c1ccc(NC(=O)c2c(Br)cnn2C)cc1 | . | . | . | . | . | . | / | /
Cc1ccccc1/C=N/Nc1ncnc2nc[nH]c12 | / | . | . | / | . | 8.4 | 63.6 | 20.6
c1ccc(COc2ccc(OCCCCN3CCCC3)cc2)cc1 | . | . | . | . | . | 7.6 | 83.3 | 32.7
SMILES | SR-BI uptake up | HIF act | AHR act | SR-BI HDL uptake | ABCB6 inh MLPCN | GAA850 FXN act | GAA30 FXN cntr | FXN GAA850 conf
C=CCNCCCCOc1ccc(OCc2ccccc2)cc1 | . | . | . | . | . | 9.1 | 102.1 | 49.0
COCCn1c(C)cc(C(=O)Cn2nc(C(=O)O)c3ccccc3c2=O)c1C | . | . | . | . | . | 9.4 | 98 | 35
CN(C)c1nc(N)c([N+](=O)[O-])c(NCc2ccccc2)n1 | . | / | . | . | . | 7.6 | 68.9 | 25.1
Clc1ccccc1/C=N/NC1=Nc2cccc3cccc1c23 | . | . | . | . | . | 9.7 | 83.9 | 39.4
O=C(COc1ccc(Cl)cc1[N+](=O)[O-])NC1CCCCC1 | . | . | . | . | . | 8.1 | 85 | 29
CCOc1ccc(C(=O)N/N=C/c2cccc3cccnc23)cc1 | . | . | . | . | . | . | / | /
COc1ccc(C2CC(c3ccc(OC)c(OC)c3)=NN2S(C)(=O)=O)cc1 (centres undefined) | . | . | . | . | . | 8.2 | 105.0 | 39.7
COc1ccc(NC(=O)CCC(=O)c2cccs2)cc1Cl | . | . | . | . | . | . | / | /
O=C(NCCN1CCC(Cc2ccccc2)CC1)C1CCN(S(=O)(=O)N2CCC3(CC2)OCCO3)CC1 | . | . | . | . | . | . | / | /
COc1ccc(OC)c2sc(N3CCN(c4ccccc4)CC3)nc12 | . | . | . | . | . | 8.8 | 39 | 17
COc1ccc(C(=O)c2sc(Nc3ccccc3F)nc2N)cc1 | / | . | . | / | . | 8.1 | 81 | 43
C(=N\Nc1ncnc2nc[nH]c12)/c1cccs1 | . | . | . | . | . | 11.6 | 87.6 | 42.6
O=C(COC(=O)CN1C(=O)C2CCCCC2C1=O)Nc1cc(S(=O)(=O)N2CCOCC2)ccc1Cl (centres undefined) | . | . | . | . | . | . | / | /
O=C(COc1ccc(F)cc1)Nc1ccc2c(c1)OCCO2 | . | . | . | . | . | 7.7 | 76.8 | 22.4
Cn1c(=O)c2c(nc(SCCN3CCOCC3)n2Cc2ccc(F)cc2)n(C)c1=O | . | . | . | . | . | 9.0 | 98.8 | 36.0
Cc1[nH]c2ccccc2c1SCC(=O)N1CCCc2ccccc21 | . | . | . | . | . | 19.7 | . | 10.3
CCCCCn1c(CNC(=O)CC)nc2ccccc21 | . | . | . | . | . | . | / | /
O=C(NC1CCCCCC1)c1cccc(COCC(F)(F)F)c1 | . | . | . | . | . | . | / | /
O=C(Nc1cc(S(=O)(=O)N2CCOCC2)ccc1N1CCCCC1)c1ccccc1 | . | / | . | . | . | . | / | /
O=C(CC12CC3CC(CC(C3)C1)C2)NC(=S)N1CCCCC1 | . | . | . | . | . | . | / | /
Cc1ccc(CNc2ccc3c(c2)ncn3C(C)(C)C)cc1 | / | . | . | / | . | 10.0 | 107 | 37
